In the array DNA melting data of Ke et al. (doi:10.1101/2024.01.08.574731):

What was measured:
[1] = folding enthalpy; higher = less favourable; fluorescence melt of hairpins on a sequencing array, two-state fit; settings: sodium 0.088 M
Method in brief: (§1)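 Two-state fits, bootstrapped, provided melting temperature and folding enthalpy from Cy3 fluorescence normalised to pre-quench Cy3 and to control constructs. Library hairpins with annealed Cy3 and quencher oligos were imaged on a sequenced MiSeq flow cell in 50 mM Na-HEPES pH 8.0, 25 mM NaCl, at 2.5 °C intervals up to 60 °C. Four replicates were combined with inverse-variance weighting. A 9.35 °C upward shift was applied to fitted temperatures to match UV melts.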

[2] = melting temperature; fluorescence melt of hairpins on a sequencing array, two-state fit, raised by 9.35 °C to match UV melts; settings: sodium 0.088 M
Method in brief: as §1

Sequence | folding enthalpy [1] [kcal/mol] | Tm [2] [°C]
GTCACACCGAAAGGTGAC (((..(((....)))))) | -10.9 | 41.1
GATCTTATTTAAGATC ((((((....)))))) | -38.8 | 46.4
TGATGGAAACATCA (((((....))))) | -22 | 41.3
GGGGGGGGAAACCCTCCC (((.(((....))).))) | -31.3 | 59.4
GAGGCCACGAAAGTGCTC (((..(((....)))))) | -10.9 | 32
GACAACGGAAACATTGTC (((((.(....).))))) | -26.3 | 34.6
GTGGCGACGAAAGTCCAC (((..(((....)))))) | -17.3 | 42.8
GATCAAAACTTGATC ((((((...)))))) | -27.6 | 41.7
GCGTCCGAAAGGAAACGC ((((((....)))..))) | -34.1 | 54.4
GACAGCGAAAGCTATGTC ((((((....)))..))) | -19.1 | 43.5
GATCCGGCCGCGGATC ((((((....)))))) | -41.5 | 58
GCTTTGCGAAAGCGCAGC (((..((....))..))) | -11.8 | 38.7
GGCAAGCGAAAGCTAGCC (((.(((....))).))) | -35.9 | 63.4
GATCCATACTTGGATC ((((((....)))))) | -37.3 | 54.4
GATCCTGAAAGGATC ((((((...)))))) | -38.7 | 65.9
GAACTGCGAAAGCATTC (((.(((....)))))) | -11.7 | 30.9
GTTTTGGGAAACTAAAGC (.(((.(....).))).) | -16.3 | 27.3
GATCAAGTGGTTGATC ((((((....)))))) | -27.6 | 41.9
GCTTAAGCGAAAGCTAGC (((..(((....)))))) | -17.6 | 40.5
GTCCGAGGAAACTTGGGC (.((.((....)).)).) | -27.9 | 41
GTGTAGGGAAACCTATAC ((.((((....)))).)) | -24.8 | 38.2
GGATAAGGAAACCTATCC (((((.(....).))))) | -30.3 | 33.5
GGGGTCGGAAACGATCCC (((.(((....))).))) | -48.4 | 59.7
GATCCCTGATGGGATC ((((((....)))))) | -41.1 | 59.8

Sequence | folding enthalpy [1] [kcal/mol] | Tm [2] [°C]
GGATGCGAAAGCATTCC ((((((....))).))) | -16.9 | 55.9
GCCCAGAAATGGGC (((((....))))) | -33.9 | 63.1
GATCTGAGTTCAGATC ((((((....)))))) | -43.7 | 49.9
GTATGCGAAAGCATGTAC ((((((....)))..))) | -10.6 | 38
GGACATCGAAAGATCTCC (((.(((....))).))) | -21.8 | 32.6
GATCAGTACACTGATC ((((((....)))))) | -36.4 | 54.7
GCAGAACGAAAGTTGTGC (((.(((....))).))) | -32.1 | 55.4
GATCCCCCAGGGGATC ((((((....)))))) | -36.4 | 65.2
GATCCACGGCTGGATC ((((((....)))))) | -39.1 | 50.5
GTATTGGCGAAAGCCTAC (((..(((....)))))) | -3.67 | 41.5
GATCAGGATCCTGATC ((((((....)))))) | -53.1 | 54.3
GTTTAGGGAAACCTAGAC ((.((((....)))).)) | -27.4 | 33
GATCGGTCCTCCGATC ((((((....)))))) | -38 | 59.9
GATCACTCGGGTGATC ((((((....)))))) | -37.4 | 57.6
GATTCCCGAAAGGGATC (((.(((....)))))) | -13.1 | 47.3
GATCCTGTAAGGATC ((((((...)))))) | -37 | 62
GCACTCCGAAAGGAATGC (((.(((....))).))) | -38.6 | 51.1
GCGTCACCGAAAGGTCGC (((..(((....)))))) | -25.2 | 51.2
ATAACGAAAGTTAT (((((....))))) | -15.2 | 46.3
GAACGCGAAAGCGCCTTC ((((((....)))..))) | -11.1 | 35.8
GCGAGCGGAAACACTCGC (((((.(....).))))) | -48.3 | 56.2
GATCTGCACCCAGATC ((((((....)))))) | -33.4 | 47.8
GGGAGTCCGAAAGGACCC (((..(((....)))))) | -14 | 53.6
GTCACACGAAAGTGCGAC (((.(((....))).))) | -35.4 | 55.6

Sequence | folding enthalpy [1] [kcal/mol] | Tm [2] [°C]
ATCGAGAAATCGAT (((((....))))) | -23.9 | 39.5
GGCTACGAAAGTAAGGCC ((((((....)))..))) | -23.3 | 48.2
GCACTCGAAAGAGCGTGC ((((((....)))..))) | -25.9 | 43.2
GACATTACGAAAGTAGTC (((..(((....)))))) | -14.8 | 27.4
ACGAAGAAATTCGT (((((....))))) | -18.1 | 38
GTGTTGGGAAACCAACGC (.(((((....))))).) | -32.8 | 54.2
GTACCGGGAAACTGGTGC (.(((.(....).))).) | -25.9 | 42.4
GATGACGAAAGTCTGATC ((((((....)))..))) | -12.1 | 33.1
GAGGCCGAAAGGCTCTC ((((((....))).))) | -17.9 | 54.7
GCTGCGCGAAAGCGACGC ((..(((....)))..)) | -19.4 | 56
GATCGCGAAAGCGGTATC ((((((....)))..))) | -10.9 | 39
GATTAGGGAAACCTGATC (((.(((....))).))) | -24.1 | 38
GATCGTAATTACGATC ((((((....)))))) | -36 | 56.3
CGGGGTCGGAAACGACCG (((..(((....)))))) | -7.49 | 51.9
GCTGGTCGAAAGACAAGC (((.(((....))).))) | -41.4 | 56.2
GATCACTTCTGTGATC ((((((....)))))) | -38.4 | 58.9
GATCCTTCAAAGGATC ((((((....)))))) | -33.5 | 52.9
GGGGCACCGAAAGGTCCC (((..(((....)))))) | -25.9 | 53.1
GGATGCACGAAAGTGTCC (((..(((....)))))) | -14 | 30.8
GTGGTCGCGAAAGCGCAC (((..(((....)))))) | -12.4 | 44.9
GATCTAGCCATAGATC ((((((....)))))) | -41 | 49.3
AGACCGAAAGGTCT (((((....))))) | -21.1 | 68.6
GAGCGCGGAAACGTGCTC ((((.((....)).)))) | -32.3 | 65.6
GATCCAATACTGGATC ((((((....)))))) | -40 | 48.6

Sequence | folding enthalpy [1] [kcal/mol] | Tm [2] [°C]
CGGCAGAAATGCCG (((((....))))) | -31.3 | 64.9
GGAACCGAAAGGTCTTCC ((((((....)))..))) | -20.3 | 38.7
GTACGTGGAAACACGTGC (.(((((....))))).) | -28 | 54.2
GAACAGAAATGTTC (((((....))))) | -18.1 | 41.4
GTATGACGAAAGTCCTAC (((.(((....))).))) | -24.3 | 38.9
GATCTTGTATAAGATC ((((((....)))))) | -37.7 | 50.5
GGCCGTACGAAAGTAGCC (((..(((....)))))) | -22.6 | 42.3
GATCATGTCGATGATC ((((((....)))))) | -37.1 | 51
GGTCTCCCGAAAGGGACC (((..(((....)))))) | -12.4 | 41.2
GCTGAGGGAAACTTCAGC (((((.(....).))))) | -32.5 | 48.6
GCAACACGAAAGTGCTGC (((.(((....))).))) | -48.4 | 54.8
GATCTTAATAAGATC ((((((...)))))) | -24.4 | 39.8
GTGAACACGAAAGTGCAC (((..(((....)))))) | -14.1 | 41.2
GGGTTATCGAAAGATCCC (((..(((....)))))) | -24.3 | 34.9
GCGAACTGTCGC ((((....)))) | -21.4 | 45.5
GATCTCACCAGAGATC ((((((....)))))) | -31.9 | 54.5
GCCAAGGGAAACCTCGGC (((.(((....))).))) | -29.2 | 46
GACGACGAAAGTCGAGTC ((((((....)))..))) | -10.5 | 39.7
GAGTCCGAAAGGACCTC ((((((....))).))) | -13.2 | 54.5
GTCGTCGAAAGACGTGAC ((((((....)))..))) | -10.8 | 39.6
GCAATAGCGAAAGCTTGC (((..(((....)))))) | -24.7 | 48.7
